# Results taken from ChEMBL document CHEMBL2046305, “Discovery of selective menaquinone biosynthesis inhibitors against Mycobacterium tuberculosis” (J Med Chem, 2012).
# The source made the active and inactive calls. The calls are words filed in the database; no cut-off is given here.
# Key:
# Staphylococcus aureus [1] = assay: Antibacterial activity against Staphylococcus aureus Seattle 1945 ATCC 25923 by agar plate diffusion method; format: functional
# [2] = Inhibition of Mycobacterium tuberculosis MenA using [3H]farnesyl and DHNA as substrate after 2 hrs
# Summary of the method: (§1)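 Membrane fraction from mid-log cultures in 7H9/OADC, washed in saline, sonicated in MOPS pH 8/sucrose/MgCl2/2-mercaptoethanol buffer, spun 15,000 g then 200,000 g; the fraction was the enzyme source. DHNA (500 μM stock), MgCl2, 0.1% CHAPS, Tris pH 8, farnesyl diphosphate (200 μM stock) and inhibitor, 2 h at 37 °C. Quenched with 0.1 M AcOH/MeOH, extracted with hexanes, DMMK measured.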
# Escherichia coli [3] = assay: Growth inhibition of Escherichia coli Seattle ATCC 25922 at 5 to 10 ug/ml by microplate alamar blue assay; format: functional, organism-based
# [4] = test system: Mycobacterium tuberculosis; assay: Antibacterial activity against non-replicating Mycobacterium tuberculosis H37Rv ATCC 27294 by low oxygen recovery assay; format: functional
# Staphylococcus aureus [5] = assay: Inhibition of Staphylococcus aureus MenA using [3H]farnesyl and DHNA as substrate at 100 uM after 2 hrs; summary of the method: as §1
# [6] = test system: Mycobacterium tuberculosis; assay: Bactericidal activity against Mycobacterium tuberculosis; format: functional
# Staphylococcus aureus [7] = assay: Bactericidal activity against Staphylococcus aureus; format: functional
# [8] = test system: Mycobacterium tuberculosis; assay: Inhibition of Mycobacterium tuberculosis MenA using [3H]farnesyl and DHNA as substrate at 100 uM after 2 hrs; summary of the method: as §1
# [9] = test system: Mycobacterium tuberculosis; assay: Antibacterial activity against Mycobacterium tuberculosis H37Rv ATCC 27294 by microplate alamar blue assay; format: functional
# Summary of the method: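 Colorimetric microplate assay run under aerobic conditions; growth scored by the colour change of resazurin. Compounds showing at least 90% inhibition in a preliminary screen were retested at lower concentrations to give the MIC.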
# Escherichia coli [10] = assay: Growth inhibition of Escherichia coli Seattle ATCC 25922 at 5 to 10 ug/ml by microplate alamar blue assay in presence of 50 uM VK2; format: functional, organism-based
# Summary of the method: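 E. coli grown with inhibitor under anaerobic conditions; rescue tested by supplementing with menaquinone (VK2, 50 μM).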
# [11] = Selectivity ratio of IC50 for human HepG2 cells to IC50 for Mycobacterium tuberculosis […]; format: ADME, cell-based; conditions: read-out: Ratio IC50
# [12] = test system: Mycolicibacterium smegmatis; assay: Antibacterial activity against Mycobacterium smegmatis by microplate alamar blue assay; format: functional
# [13] = test system: Mycobacterium intracellulare; assay: Antibacterial activity against Mycobacterium intracellulare ATCC 15984 by microplate alamar blue assay; format: functional
# Vero = assay: Cytotoxicity against african green monkey Vero cells after 72 hrs by MTT assay; format: cell-based; conditions: Chlorocebus sabaeus
# Summary of the method: (§2)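 Cell viability after 72 h exposure, tested at 10 times the H37Rv MIC; read-out was cellular conversion of MTT into formazan.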
# [14] = Selectivity ratio of IC50 for african green monkey Vero cells to IC50 for Mycobacterium tuberculosis […]; format: ADME, cell-based; conditions: read-out: Ratio IC50
# HepG2 = assay: Cytotoxicity against human HepG2 cells after 72 hrs by MTT assay; format: cell-based; conditions: HepG2, 72 h; summary of the method: as §2
# [15] = test system: Mycobacterium tuberculosis; assay: Ratio of MIC for rifampicin to compound MIC for non-replicating Mycobacterium tuberculosis H37Rv ATCC 27294 by low oxygen recovery assay; format: functional
# Escherichia coli [16] = assay: Antibacterial activity against Escherichia coli Seattle ATCC 25922 at 12.5 ug/ml by oxygen consumption assay; format: functional, organism-based
Compound,MIC (Staphylococcus aureus [1]),IC50 [2],growth inhibition (GI) (Escherichia coli [3]),MIC [4],inhibition (Staphylococcus aureus [5]),MIC [6],MIC (Staphylococcus aureus [7]),inhibition [8],MIC [9],growth inhibition (GI) (Escherichia coli [10]),selectivity ratio [11],MIC [12],MIC [13],IC50 (Vero),selectivity ratio [14],IC50 (HepG2),Ratio [15],Activity (Escherichia coli [16])
COc1ccc(CCNC(CO)c2cccc(COc3cccc(C(=O)c4ccc(Cl)cc4)c3)c2)cc1 (racemic),> 60 µg/mL,15 µM,Active,3 µg/mL,inactive,8 µg/mL,> 50 µg/mL,Active,12.5 µg/mL,inactive,–,–,–,–,–,–,–,–
CCCCC(O)CN1CCC(COc2cccc(C(=O)c3ccc(Cl)cc3)c2)CC1 (racemic),> 60 µg/mL,15 µM,Active,5.2 µg/mL,inactive,8 µg/mL,> 50 µg/mL,Active,12.5 µg/mL,inactive,–,–,–,–,–,–,–,–
O=C(c1ccc(Cl)cc1)c1ccc(OCc2cccc(CN3CCC(N4CCCCC4)CC3)c2)cc1Cl,–,–,–,–,–,8 µg/mL,15.5 µg/mL,–,–,–,–,–,–,–,–,–,–,–
C=CCN(C)CCCCCCCCOc1ccc(C(=O)c2ccc(Cl)cc2)c(Cl)c1,–,–,–,–,–,0.5 µg/mL,15.5 µg/mL,–,–,–,–,–,–,–,–,–,–,–
CC(C)=CC(O)C/C(C)=C/CC/C(C)=C/Cc1c(C)n(O)c2ccccc2c1=O (configuration not stated) [AURACHIN RE],–,–,–,–,–,25 µg/mL,3.1 µg/mL,–,–,–,–,–,–,–,–,–,–,–
CCCCCCCC(O)c1cccc(CN2CCC(COc3ccc(C(=O)c4ccc(Cl)cc4)c(Cl)c3)CC2)c1 (racemic),> 60 µg/mL,20 µM,Active,1.88 µg/mL,inactive,8 µg/mL,> 50 µg/mL,Active,12.5 µg/mL,inactive,–,–,–,–,–,–,–,–
CCCCC(O)CN1CCC(COc2ccc(C(=O)c3ccc(Cl)cc3)c(Cl)c2)CC1 (racemic),> 60 µg/mL,15 µM,Active,2.82 µg/mL,inactive,0.5 µg/mL,> 50 µg/mL,Active,6.25 µg/mL,inactive,–,–,–,–,–,–,–,–
CCCCCCC[C@@H](OC(N)=O)c1cccc(CN2CCC(COc3cccc(C(=O)c4ccc(Cl)cc4)c3)CC2)c1,> 60 µg/mL,15 µM,Active,4.93 µg/mL,inactive,–,–,Active,12.5 µg/mL,inactive,–,–,–,–,–,–,–,–
CCCCCC[C@H](CN1CCC(COc2cccc(/C(=N\OC)c3ccc(Cl)cc3)c2)CC1)OC(N)=O,> 60 µg/mL,1.2 µM,Active,0.85 µg/mL,inactive,–,–,Active,2.31 µg/mL,inactive,> 10,6.5 µg/mL,6.5 µg/mL,25 µg/mL,> 10,25 µg/mL,–,–
CCCCCCCC(O)c1cccc(CN2CCC(COc3cccc(C(=O)c4ccc(Cl)cc4)c3)CC2)c1 (racemic),> 60 µg/mL,15 µM,Active,1.88 µg/mL,inactive,8 µg/mL,> 50 µg/mL,Active,12.5 µg/mL,inactive,–,–,–,–,–,–,–,–
CCCCCC[C@@H](O)CN1CCC(COc2ccc(C(=O)c3ccc(Cl)cc3)c(Cl)c2)CC1,> 60 µg/mL,9.5 µM,Active,5.2 µg/mL,inactive,–,–,Active,6.25 µg/mL,inactive,–,–,–,–,–,–,–,–
CCCCCC[C@H](CN1CCC(COc2cccc(C(=O)c3ccc(Cl)cc3)c2)CC1)OC(N)=O,> 60 µg/mL,1.5 µM,Active,0.85 µg/mL,inactive,–,–,Active,2.31 µg/mL,inactive,–,6.5 µg/mL,6.5 µg/mL,7.5 µg/mL,–,7.5 µg/mL,1.7,Active
O=C(c1ccc(Cl)cc1)c1ccc(OC/C=C/COCCCNCCc2ccc(F)cc2)cc1Cl,–,–,–,–,–,8 µg/mL,0.5 µg/mL,–,–,–,–,–,–,–,–,–,–,–
CCCC[C@H](O)CN1CCC(COc2ccc(C(=O)c3ccc(Cl)cc3)c(Cl)c2)CC1,> 60 µg/mL,4.5 µM,Active,1.43 µg/mL,inactive,–,–,Active,1.5 µg/mL,inactive,–,–,–,–,–,–,–,–
COc1ccc(CCNCCCOCCCCOc2ccc(C(=O)c3ccc(Cl)cc3)c(Cl)c2)cc1,–,–,–,–,–,15.5 µg/mL,0.5 µg/mL,–,–,–,–,–,–,–,–,–,–,–
CCCC[C@@H](O)CN1CCC(COc2cccc(C(=O)c3ccc(Cl)cc3)c2)CC1,> 60 µg/mL,17 µM,Active,4.91 µg/mL,inactive,–,–,Active,6.2 µg/mL,inactive,–,–,–,–,–,–,–,–
CCCCCCC[C@@H](O)c1cccc(CN2CCC(COc3ccc(/C(=N\OC)c4ccc(Cl)cc4)c(Cl)c3)CC2)c1,> 60 µg/mL,15 µM,Active,5.54 µg/mL,inactive,–,–,Active,12.5 µg/mL,inactive,–,–,–,–,–,–,–,–
CCCCCC[C@@H](CN1CCC(COc2ccc(C(=O)c3ccc(Cl)cc3)c(Cl)c2)CC1)OC(N)=O,> 60 µg/mL,1.5 µM,Active,1.45 µg/mL,inactive,–,–,Active,1.5 µg/mL,inactive,–,–,–,–,–,–,–,Active
